Experimental findings from ChEMBL document CHEMBL5131576, “Turning the Other Cheek: Influence of the cis-Tetrafluorocyclohexyl Motif on Physicochemical and Metabolic Properties” (ACS Med Chem Lett, 2022) are described below.

The structures appear in SMILES notation. In brackets after ≈: the same amount, converted by molar mass. Bounds are passed on as bounds.

The nature of one data set: Kinetic solubility of the compound. Format: physicochemical.
Settings: not given
In the case of `NS(=O)(=O)c1cccc(-c2ccc(C3CCCCC3)cc2)c1`, the Kinetic_solubility entry is on record as “Soluble”.

Consider `CN1CCC(c2ccc(-c3ccc(C4CCCCC4)cc3)cn2)CC1`, for which the Kinetic_solubility result is reported as “Soluble”.

As a reminder, the kinetic solubility is solubility judged after dilution from a stock solution rather than from solid. In the case of `O=C(Nc1ccc([C@H]2[C@@H](F)[C@@H](F)C[C@@H](F)[C@H]2F)cc1)c1cn[nH]c1`, the solubility (kinetic) came out at 136 µM (≈ 46.4 µg/mL).

`O=C(Nc1ccc(C2CCCCC2)cc1)c1cn[nH]c1` came in with a Kinetic_solubility of under 1 µM.

As to `O=C(CC1CCOCC1)Nc1ccc(C2CCCCC2)cc1`, the Kinetic_solubility is under 1 µM.

Consider `O=C(Cc1cccnc1)Nc1ccc(C2CCCCC2)cc1`, for which the Kinetic_solubility was under 1 µM.

`CN1CCN(C(=O)c2ccc(C3CCCCC3)cc2)CC1`: the Kinetic_solubility result is listed as “Soluble”.

In turn, `O=C(COCC(F)F)Nc1ccc(C2CCCCC2)cc1` returned a Kinetic_solubility of under 1 µM.

On to `O=C(c1ccc(C2CCCCC2)cc1)N1CC(O)C1`, for which the Kinetic_solubility result was “Soluble”.

`CN1CCN(C(=O)c2ccc(C3CCCCC3)cc2)CC1=O`: the Kinetic_solubility entry is “Soluble”.

For `c1ncc(-c2ccc(C3CCCCC3)cc2)cn1`, the Kinetic_solubility result is “Soluble”.

`O=C(Nc1ccc(C2CCCCC2)cc1)[C@H]1CC1(F)F` returned a Kinetic_solubility of under 1 µM.

Another data set is described as follows: Permeability across apical to basolateral side in MDCK cells pgp knock out incubated up to 180 mins by LC_MS/MS analysis. Format: ADME, cell-based, Canis lupus familiaris. Particulars: dog, read-out: permeability. In outline: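 MDCK cells with the endogenously expressed canine MDR1 gene knocked out; transport measured in the apical-to-basolateral direction; apparent permeability reported in 10^-6 cm/s.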
For the compound `CN1CCN(C(=O)c2ccc([C@H]3[C@@H](F)[C@@H](F)C[C@@H](F)[C@H]3F)cc2)CC1`, the Papp A→B at 3 h was 18.6 ×10⁻⁶ cm/s.

Regarding `O=C(NCC1CCOCC1)c1ccc([C@H]2[C@@H](F)[C@@H](F)C[C@@H](F)[C@H]2F)cc1`, the Papp A→B at 3 h was 20.3 ×10⁻⁶ cm/s.

Regarding `CC(C(=O)Nc1ccc(C2CCCCC2)cc1)n1cncn1` (configuration not stated), the Papp A→B at 3 h worked out at 29.5 ×10⁻⁶ cm/s.

Turning to `CN(CCC#N)C(=O)c1ccc([C@H]2[C@@H](F)[C@@H](F)C[C@@H](F)[C@H]2F)cc1`, the Papp A→B at 3 h was 8.1 ×10⁻⁶ cm/s.

`CN(C)CCC(=O)Nc1ccc([C@H]2[C@@H](F)[C@@H](F)C[C@@H](F)[C@H]2F)cc1`: the Papp A→B at 3 h worked out at 3.7 ×10⁻⁶ cm/s.

For `O=C(Cn1ccnc1)Nc1ccc(C2CCCCC2)cc1`, the Papp A→B at 3 h was 11.1 ×10⁻⁶ cm/s.

Regarding `O=C(c1ccc([C@H]2[C@@H](F)[C@@H](F)C[C@@H](F)[C@H]2F)cc1)N1CC(O)C1`, the Papp A→B at 3 h stood at 6.7 ×10⁻⁶ cm/s.

As for `O=C(Cc1cccnc1)Nc1ccc([C@H]2[C@@H](F)[C@@H](F)C[C@@H](F)[C@H]2F)cc1`, the Papp A→B at 3 h was determined as 15 ×10⁻⁶ cm/s.

As for `N#CCC(=O)Nc1ccc([C@H]2[C@@H](F)[C@@H](F)C[C@@H](F)[C@H]2F)cc1`, the Papp A→B at 3 h was determined as 16 ×10⁻⁶ cm/s.

As for `O=C(NCc1cc[nH]n1)c1ccc([C@H]2[C@@H](F)[C@@H](F)C[C@@H](F)[C@H]2F)cc1`, the Papp A→B at 3 h was determined as 2.1 ×10⁻⁶ cm/s.

In the case of `COCCN(C)C(=O)c1ccc([C@H]2[C@@H](F)[C@@H](F)C[C@@H](F)[C@H]2F)cc1`, the Papp A→B at 3 h was found to be 9.4 ×10⁻⁶ cm/s.

Consider `COCCN(C)C(=O)c1ccc(C2CCCCC2)cc1`, for which the Papp A→B at 3 h was 9.4 ×10⁻⁶ cm/s.

As for `CC(C(=O)Nc1ccc([C@H]2[C@@H](F)[C@@H](F)C[C@@H](F)[C@H]2F)cc1)n1cncn1` (some centres not stated), the Papp A→B at 3 h turned out to be 5.5 ×10⁻⁶ cm/s.

For the compound `O=C(NCCc1cccnc1)c1ccc(C2CCCCC2)cc1`, the Papp A→B at 3 h came to 23 ×10⁻⁶ cm/s.

Consider `O=C(Cc1cccnc1)Nc1ccc(C2CCCCC2)cc1`, for which the Papp A→B at 3 h came to 19.9 ×10⁻⁶ cm/s.

For the compound `CN(Cc1cccnc1)C(=O)c1ccc(C2CCCCC2)cc1`, the Papp A→B at 3 h was determined as 12.1 ×10⁻⁶ cm/s.

`CN1CCN(C(=O)c2ccc([C@H]3[C@@H](F)[C@@H](F)C[C@@H](F)[C@H]3F)cc2)CC1=O`: the Papp A→B at 3 h turned out to be 4.5 ×10⁻⁶ cm/s.

Regarding `COCCC(=O)Nc1ccc([C@H]2[C@@H](F)[C@@H](F)C[C@@H](F)[C@H]2F)cc1`, the Papp A→B at 3 h was found to be 18.1 ×10⁻⁶ cm/s.

Consider `CN(CCC#N)C(=O)c1ccc(C2CCCCC2)cc1`, for which the Papp A→B at 3 h was found to be 18.7 ×10⁻⁶ cm/s.

Take `COCCC(=O)Nc1ccc(C2CCCCC2)cc1`: the Papp A→B at 3 h was found to be 22.2 ×10⁻⁶ cm/s.

Consider `CN1CCN(C(=O)c2ccc(C3CCCCC3)cc2)CC1`, for which the Papp A→B at 3 h is 20.3 ×10⁻⁶ cm/s.

For `O=C(c1ccc(C2CCCCC2)cc1)N1CC(O)C1`, the Papp A→B at 3 h was found to be 26 ×10⁻⁶ cm/s.

For the compound `CC(=O)N1CC(C(=O)Nc2ccc([C@H]3[C@@H](F)[C@@H](F)C[C@@H](F)[C@H]3F)cc2)C1`, the Papp A→B at 3 h amounted to 0.6 ×10⁻⁶ cm/s.

`O=C(NCCN1CCCC1=O)c1ccc(C2CCCCC2)cc1`: the Papp A→B at 3 h is 15.5 ×10⁻⁶ cm/s.

In the case of `CC(=O)N1CC(C(=O)Nc2ccc(C3CCCCC3)cc2)C1`, the Papp A→B at 3 h was found to be 18.7 ×10⁻⁶ cm/s.

On to `CN(C)CCC(=O)Nc1ccc(C2CCCCC2)cc1`, for which the Papp A→B at 3 h came to 10.8 ×10⁻⁶ cm/s.

Consider `CN1CCN(C(=O)c2ccc(C3CCCCC3)cc2)CC1=O`, for which the Papp A→B at 3 h worked out at 10.9 ×10⁻⁶ cm/s.

As for `CN(Cc1cccnc1)C(=O)c1ccc([C@H]2[C@@H](F)[C@@H](F)C[C@@H](F)[C@H]2F)cc1`, the Papp A→B at 3 h was determined as 16.3 ×10⁻⁶ cm/s.

For `NC(=O)CCNC(=O)c1ccc(C2CCCCC2)cc1`, the Papp A→B at 3 h was determined as 14.7 ×10⁻⁶ cm/s.

As for `O=C(NCC1CCOCC1)c1ccc(C2CCCCC2)cc1`, the Papp A→B at 3 h was found to be 35.9 ×10⁻⁶ cm/s.

Turning to `O=C(NCc1cc[nH]n1)c1ccc(C2CCCCC2)cc1`, the Papp A→B at 3 h is 16.7 ×10⁻⁶ cm/s.

As to `N#CCC(=O)Nc1ccc(C2CCCCC2)cc1`, the Papp A→B at 3 h was found to be 18.6 ×10⁻⁶ cm/s.

With `NC(=O)CCNC(=O)c1ccc([C@H]2[C@@H](F)[C@@H](F)C[C@@H](F)[C@H]2F)cc1`, the Papp A→B at 3 h came out at 0.4 ×10⁻⁶ cm/s.

`O=C(NCCN1CCCC1=O)c1ccc([C@H]2[C@@H](F)[C@@H](F)C[C@@H](F)[C@H]2F)cc1`: the Papp A→B at 3 h worked out at 3.5 ×10⁻⁶ cm/s.

As for `O=C(Cn1ccnc1)Nc1ccc([C@H]2[C@@H](F)[C@@H](F)C[C@@H](F)[C@H]2F)cc1`, the Papp A→B at 3 h amounted to 0.9 ×10⁻⁶ cm/s.
